{"source": "paper PMC10585311", "about": "(Saudi Pharmaceutical Journal : SPJ, 2023)", "key": {"B. subtilis": {"test_system": "B. subtilis", "assay": "Disc diffusion antibacterial screening", "format": "cell-based, Bacillus subtilis", "conditions": "B. subtilis (G + ve)", "in_short": "(§1)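 Disc diffusion on standard nutrient agar as the basal medium. Values are from triplicate experiments. Significance was set at p < 0.05.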"}, "E. coli": {"test_system": "E. coli", "assay": "Disc diffusion antibacterial screening", "format": "cell-based, Escherichia coli", "conditions": "E. coli (G–ve)", "in_short": "as §1"}, "P. aeruginosa": {"test_system": "P. aeruginosa", "assay": "Disc diffusion antibacterial screening", "format": "cell-based, Pseudomonas aeruginosa", "conditions": "P. aeruginosa (G–ve)", "in_short": "as §1"}, "Aspergillus niger": {"test_system": "Aspergillus niger", "assay": "Mycelial growth inhibition, poisoned food technique", "format": "cell-based", "conditions": "in DMSO (20 μg/μL)"}, "Aspergillus flavus": {"test_system": "Aspergillus flavus", "assay": "Mycelial growth inhibition, poisoned food technique", "format": "cell-based", "conditions": "in DMSO (20 μg/μL)"}, "brine shrimp nauplii": {"test_system": "brine shrimp nauplii", "assay": "Brine shrimp lethality assay", "format": "in vivo", "conditions": "for percentage of dead shrimp (deaths): after 24 and 48 h", "in_short": "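Brine shrimp lethality assay. Test compounds were dissolved in DMSO and made up at four levels. Each vial held 5 mL NaCl solution and one of four sample levels (A–D: 4, 8, 16, 32). Each vial received 10 nauplii, with triplicate vials per level. Mortality was scored at each level and averaged as percent.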"}, "S. aureus": {"test_system": "S. aureus", "assay": "Disc diffusion antibacterial screening", "format": "cell-based", "conditions": "S. aureus (G + ve)", "in_short": "as §1"}, "S. typhi": {"test_system": "S. typhi", "assay": "Disc diffusion antibacterial screening", "format": "cell-based, Salmonella typhi", "conditions": "S. typhi (G–ve)", "in_short": "as §1"}, "tested bacteria": {"test_system": "tested bacteria", "assay": "Disc diffusion antibacterial screening, overall statements", "format": "cell-based", "in_short": "as §1"}, "B. cereus": {"test_system": "B. cereus", "assay": "Disc diffusion antibacterial screening", "format": "cell-based, Bacillus cereus", "in_short": "as §1"}}}
{"compound": "CO[C@H]1O[C@H](COC(c2ccccc2)(c2ccccc2)c2ccccc2)[C@@H](O)[C@H](O)[C@H]1O", "note": "[Compound 2, Methyl 6-O-(triphenylmethyl)-α-D-glucopyranoside]", "values": [{"measurement": "Diameter of Inhibition Zones", "setting": "B. subtilis", "value": "8 ± 0.5", "unit": "mm"}, {"measurement": "Diameter of Inhibition Zones", "setting": "E. coli", "value": "9 ± 0.2", "unit": "mm"}, {"measurement": "Diameter of Inhibition Zones", "setting": "P. aeruginosa", "value": "9 ± 0.1", "unit": "mm"}, {"measurement": "Percent inhibition of fungal mycelial growth", "setting": "Aspergillus niger", "value": 36.43, "unit": "%"}, {"measurement": "Percent inhibition of fungal mycelial growth", "setting": "Aspergillus flavus", "value": 33.33, "unit": "%"}, {"measurement": "percentage of dead shrimp (deaths)", "setting": "brine shrimp nauplii", "value": 32.11, "unit": "%"}]}
{"compound": "CCCCCCCCCCCC(=O)O[C@@H]1[C@@H](OC(=O)CCCCCCCCCCC)[C@@H](OC)O[C@H](COC(=O)c2ccc(OC)cc2)[C@H]1OC(=O)CCCCCCCCCCC", "note": "[Compound 8, Methyl 2,3,4-tri-O-lauroyl-6-O-(4-methoxybenzoyl)-α-D-glucopyranoside]", "values": [{"measurement": "Diameter of Inhibition Zones", "setting": "B. subtilis", "value": "9 ± 0.3", "unit": "mm"}, {"measurement": "Diameter of Inhibition Zones", "setting": "S. aureus", "value": "11 ± 0.2", "unit": "mm"}, {"measurement": "Diameter of Inhibition Zones", "setting": "E. coli", "value": "10 ± 0.1", "unit": "mm"}, {"measurement": "Percent inhibition of fungal mycelial growth", "setting": "Aspergillus niger", "value": "*66.41 ± 0.37%"}, {"measurement": "Percent inhibition of fungal mycelial growth", "setting": "Aspergillus flavus", "value": "*63.31 ± 0.51%"}, {"measurement": "toxicity to brine shrimp", "setting": "brine shrimp nauplii", "value": "less toxic"}]}
{"compound": "CCCCCCCCCCCCCC(=O)O[C@@H]1[C@@H](OC(=O)CCCCCCCCCCCCC)[C@@H](OC)O[C@H](COC(c2ccccc2)(c2ccccc2)c2ccccc2)[C@H]1OC(=O)CCCCCCCCCCCCC", "note": "[Compound 4, Methyl 2,3,4-tri-O-myristoyl-6-O-(triphenylmethyl)-α-D-glucopyranoside]", "values": [{"measurement": "Diameter of Inhibition Zones", "setting": "B. subtilis", "value": "10 ± 0.3", "unit": "mm"}, {"measurement": "Diameter of Inhibition Zones", "setting": "S. typhi", "value": "9 ± 0.5", "unit": "mm"}, {"measurement": "Diameter of Inhibition Zones", "setting": "P. aeruginosa", "value": "8 ± 0.2", "unit": "mm"}, {"measurement": "Percent inhibition of fungal mycelial growth", "setting": "Aspergillus niger", "value": 31.92, "unit": "%"}, {"measurement": "percentage of dead shrimp (deaths)", "setting": "brine shrimp nauplii", "value": 47.64, "unit": "%"}]}
{"compound": "CC[C@H]1OC(=O)[C@H](C)[C@@H](O[C@H]2C[C@@](C)(OC)[C@@H](O)[C@H](C)O2)[C@H](C)[C@@H](O[C@@H]2O[C@H](C)C[C@H](N(C)C)[C@H]2O)[C@](C)(O)C[C@@H](C)CN(C)[C@H](C)[C@@H](O)[C@]1(C)O", "note": "[Azithromycin, reference compound]", "values": [{"measurement": "Diameter of Inhibition Zones", "setting": "B. subtilis", "value": "**19 ± 0.6 mm"}, {"measurement": "Diameter of Inhibition Zones", "setting": "S. aureus", "value": "**18 ± 0.5 mm"}, {"measurement": "Diameter of Inhibition Zones", "setting": "E. coli", "value": "**17 ± 0.4 mm"}, {"measurement": "Diameter of Inhibition Zones", "setting": "S. typhi", "value": "**19 ± 0.5 mm"}, {"measurement": "Diameter of Inhibition Zones", "setting": "P. aeruginosa", "value": "**17 ± 0.5 mm"}]}
{"compound": "COc1ccc(C(=O)OC[C@H]2O[C@H](OC)[C@H](O)[C@@H](O)[C@@H]2O)cc1", "note": "[Compound 7, Methyl 6-O-(4-methoxybenzoyl)-α-D-glucopyranoside]", "values": [{"measurement": "Diameter of Inhibition Zones", "setting": "B. subtilis", "value": "*12 ± 0.2 mm"}, {"measurement": "Diameter of Inhibition Zones", "setting": "S. aureus", "value": "10 ± 0.1", "unit": "mm"}, {"measurement": "Diameter of Inhibition Zones", "setting": "E. coli", "value": "9 ± 0.4", "unit": "mm"}, {"measurement": "Percent inhibition of fungal mycelial growth", "setting": "Aspergillus niger", "value": "48.40 ± 0.22", "unit": "%"}, {"measurement": "Percent inhibition of fungal mycelial growth", "setting": "Aspergillus flavus", "value": "35.38 ± 0.32", "unit": "%"}]}
{"compound": "CO[C@H]1O[C@H](CO)[C@@H](O)[C@H](O)[C@H]1O", "note": "[Compound 1, methyl α-D-glucopyranoside, reference compound]", "values": [{"measurement": "antibacterial activity", "setting": "tested bacteria; all tested bacteria", "value": "did not show any antibacterial activity"}]}
{"compound": "CO[C@H]1O[C@H](COC(c2ccccc2)(c2ccccc2)c2ccccc2)[C@@H](OC(=O)c2ccc(C(C)(C)C)cc2)[C@H](OC(=O)c2ccc(C(C)(C)C)cc2)[C@H]1OC(=O)c1ccc(C(C)(C)C)cc1", "note": "[Compound 5, Methyl 2,3,4-tri-O-(4-t-butylbenzoyl)-6-O-(triphenylmethyl)-α-D-glucopyranoside]", "values": [{"measurement": "Diameter of Inhibition Zones", "setting": "S. aureus", "value": "*17 ± 0.1 mm"}, {"measurement": "Diameter of Inhibition Zones", "setting": "E. coli", "value": "*15 ± 0.2 mm"}, {"measurement": "Diameter of Inhibition Zones", "setting": "S. typhi", "value": "10 ± 0.4", "unit": "mm"}, {"measurement": "zone of inhibition", "setting": "B. cereus", "value": "17 ± 0.1", "unit": "mm"}, {"measurement": "Percent inhibition of fungal mycelial growth", "setting": "Aspergillus flavus", "value": "*59.54 ± 0.14%"}, {"measurement": "percentage of dead shrimp (deaths)", "setting": "brine shrimp nauplii", "value": 48.21, "unit": "%"}]}
{"compound": "C[C@@H]1[C@H](O)[C@@H](C)/C=C/C=C/CC/C=C/C=C/C=C/C=C/C(O[C@H]2O[C@H](C)[C@@H](O)[C@H](N)[C@@H]2O)CC2O[C@](O)(CC(O)C(O)CCC(O)CC(O)CC(O)CC(=O)O[C@H]1C)CC(O)C2C(=O)O", "note": "(stereo partly drawn) [Nystatin, reference compound]", "values": [{"measurement": "Percent inhibition of fungal mycelial growth", "setting": "Aspergillus niger", "value": "**66.40 ± 0.05%"}, {"measurement": "Percent inhibition of fungal mycelial growth", "setting": "Aspergillus flavus", "value": "**63.10 ± 0.09%"}]}
{"compound": "Methyl 2,3,4-tri-O-lauryl-6-O-(triphenylmethyl)-α-D-glucopyranoside [Compound 3]", "values": [{"measurement": "Diameter of Inhibition Zones", "setting": "S. typhi", "value": "10 ± 0.1", "unit": "mm"}, {"measurement": "Diameter of Inhibition Zones", "setting": "P. aeruginosa", "value": "*12 ± 0.3 mm"}, {"measurement": "Percent inhibition of fungal mycelial growth", "setting": "Aspergillus niger", "value": 46.62, "unit": "%"}, {"measurement": "Percent inhibition of fungal mycelial growth", "setting": "Aspergillus flavus", "value": 41.30, "unit": "%"}, {"measurement": "toxicity to brine shrimp", "setting": "brine shrimp nauplii", "value": "less toxic"}, {"measurement": "inhibitory activity", "setting": "tested bacteria; tested gram-positive bacteria", "value": "did not show any inhibitory activity"}]}
